Data as given in ChEMBL document CHEMBL5346953, “Dual Piperidine-Based Histamine H3 and Sigma-1 Receptor Ligands in the Treatment of Nociceptive and Neuropathic Pain” (J Med Chem, 2023).
Each block holds one molecule with its values, some of them ahead of it. Calls of active or inactive are those of the source.

Key:
Histamine H3 receptor [1] = target: T1, Histamine H3 receptor (Homo sapiens, UniProt Q9Y5N1); experiment: Displacement of [3H]Nalpha-methylhistamine from recombinant human histamine H3 receptor stably expressed in HEK293 cells assessed as inhibition constant by competitive binding based radioligand depletion assay; assay type: cell-based
T1 sequence (Q9Y5N1 whole entry): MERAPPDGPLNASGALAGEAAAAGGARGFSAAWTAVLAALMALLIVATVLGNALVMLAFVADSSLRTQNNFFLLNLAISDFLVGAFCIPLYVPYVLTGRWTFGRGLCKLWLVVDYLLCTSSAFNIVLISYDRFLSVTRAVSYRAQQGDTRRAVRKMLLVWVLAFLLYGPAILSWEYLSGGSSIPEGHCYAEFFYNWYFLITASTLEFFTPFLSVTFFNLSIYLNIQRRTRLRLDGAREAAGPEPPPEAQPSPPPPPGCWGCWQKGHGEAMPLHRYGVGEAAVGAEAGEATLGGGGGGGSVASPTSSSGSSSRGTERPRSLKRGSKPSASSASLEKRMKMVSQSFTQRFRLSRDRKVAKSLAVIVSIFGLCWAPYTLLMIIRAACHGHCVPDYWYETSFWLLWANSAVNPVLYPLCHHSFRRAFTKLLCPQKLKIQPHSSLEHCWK

Mus musculus [2] = experiment: Effect in loperamide-induced antinociception mouse assessed as increase in struggle response latency at ip administration; assay type: functional, organism-based
Mus musculus [3] = experiment: Analgesic activity in CCI-induced neuropathic pain mouse model assessed as increase in mechanical paw withdrawal threshold at 10 mg/kg,ip administration measured after 30 mins by von frey test; assay type: functional, organism-based
In short: (§1)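 CCI mice tested 14 days after sciatic nerve injury. Groups received i.p. vehicle or drug at 5, 10 or 15 mg/kg. Baselines were taken before injection, with n = 7–8 per group. Read-outs were von Frey (ipsilateral and contralateral paw) at 30, 90 and 180 min, cold plate at 35, 95 and 185 min, and tail flick at 40, 100 and 190 min. Values are %MPE (mean ± SEM), analysed by one-way ANOVA with Bonferroni post hoc.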

[4] = Neurotoxicity against mouse assessed as reduction in spontaneous locomotor activity at 30 mg/kg,ip observed after 30 mins of administration; assay type: toxicity, organism-based; details: in vivo, 0.5 h
In short: (§2)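 Spontaneous locomotor activity was recorded in mice after i.p. dosing at 15 or 30 mg/kg, compared with vehicle, as a test of sedation. Analysis was one-way ANOVA. […]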

Mus musculus [5] = experiment: Antinociceptive activity in mouse assessed as effect on struggle response latency at 25 ug,ip administration; assay type: functional, organism-based; details: dose 25.0 µg
Mus musculus [6] = experiment: Anti-hyperalgesic activity in CCI-induced neuropathic pain mouse model assessed as effect on thermal stimuli at 5 to 15 mg/kg,ip administration measured after 95 mins by cold plate test; assay type: functional, organism-based; details: dose 5-15 mg/kg; in short: as §1
Mus musculus [7] = experiment: Antiallodynic activity against oxaliplatin-induced peripheral neuropathy mouse model assessed as increase in pain threshold baseline at late phase at 5 mg/kg,ip followed by oxaliplatin treatment measured after 7 days by von frey test; assay type: functional; details: time 7 day
In short: (§3)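 Mice with oxaliplatin-induced neuropathy were given the drug as a single dose at 5, 10 or 15 mg/kg. Tactile allodynia was measured by von Frey 3 h (early phase) and 7 days (late phase) after neuropathy induction. Thresholds are expressed relative to each group's pre-oxaliplatin baseline.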

[8] = Neurotoxicity against mouse assessed as impairment of motor coordination at 15 mg/kg,ip administration at 24 rpm by rotarod test; assay type: toxicity, organism-based; details: in vivo
In short: (§4)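 Mice received 15 mg/kg i.p. or vehicle. Motor coordination was then measured as time on the rotarod, at 18 and 24 rpm, with a maximum of 60 s.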

Mus musculus [9] = experiment: Antiallodynic activity against oxaliplatin-induced peripheral neuropathy mouse model assessed as increase in pain threshold baseline at early phase at 15 mg/kg,ip followed by oxaliplatin treatment measured after 3 hrs by von frey test; assay type: functional; in short: as §3
Mus musculus [10] = experiment: Analgesic activity in CCI-induced neuropathic pain mouse model assessed as effect on spinal response at 5 mg/kg,ip administration measured after 40 mins by tail flick test; assay type: functional, organism-based; in short: as §1
Mus musculus [11] = experiment: Analgesic activity in CCI-induced neuropathic pain mouse model assessed as effect on spinal response at 10 mg/kg,ip administration measured after 100 mins by tail flick test; assay type: functional, organism-based; in short: as §1
Mus musculus [12] = experiment: Analgesic activity in CCI-induced neuropathic pain mouse model assessed as effect on thermal stimuli at 5 to 15 mg/kg,ip administration measured after 35 mins by cold plate test; assay type: functional, organism-based; details: dose 5-15 mg/kg; in short: as §1
Mus musculus [13] = experiment: Antiallodynic activity against oxaliplatin-induced peripheral neuropathy mouse model assessed as increase in pain threshold baseline at late phase at 10 mg/kg,ip followed by oxaliplatin treatment measured after 7 days by von frey test; assay type: functional; details: time 7 day; in short: as §3
[14] = Neurotoxicity against mouse assessed as impairment of motor coordination at 15 mg/kg,ip administration at 18 rpm by rotarod test; assay type: toxicity, organism-based; details: in vivo; in short: as §4
Mus musculus [15] = experiment: Analgesic activity in CCI-induced neuropathic pain mouse model assessed as effect on thermal stimuli at 5 mg/kg,ip administration measured after 185 mins by cold plate test; assay type: functional, organism-based; in short: as §1
[16] = Neurotoxicity against mouse assessed as effect in spontaneous locomotor activity by measuring effective dose at ip administration observed after 30 mins; assay type: toxicity, organism-based; details: in vivo, 0.5 h; in short: as §2
[17] = Neurotoxicity against mouse assessed as reduction in spontaneous locomotor activity at 15 mg/kg,ip observed after 30 mins of administration; assay type: toxicity, organism-based; details: in vivo, 0.5 h; in short: as §2
Histamine H3 receptor [18] = target: T1, Histamine H3 receptor; experiment: Inhibition of recombinant human histamine H3 receptor stably expressed in HEK293 cells assessed as increase in cAMP accumulation in presence of forskolin incubated for 30 mins by TR-FRET LANCE assay; assay type: functional, cell-based
Mus musculus [19] = experiment: Antinociceptive activity in loperamide-induced mouse assessed as increase in struggle response latency struggle response latency at 25 ug,ip administration in presence of PRE-084; assay type: functional, organism-based; details: dose 25.0 µg
Mus musculus [20] = experiment: Analgesic activity in CCI-induced neuropathic pain mouse model assessed as increase in mechanical paw withdrawal threshold at 5 mg/kg,ip administration measured after 30 mins by von frey test; assay type: functional, organism-based; in short: as §1
Mus musculus [21] = experiment: Antiallodynic activity against oxaliplatin-induced peripheral neuropathy mouse model assessed as increase in pain threshold baseline at late phase at 5 mg/kg,ip administrated in presence of oxaliplatin measured after 7 days by von frey test; assay type: functional, organism-based; details: time 7.0 day; in short: as §3
Mus musculus [22] = experiment: Antinociceptive activity in Capsaicin-induced nociceptive mouse model assessed as reduction in paw licking at 10 to 30 mg/kg,ip administration followed by capsaicin treatment; assay type: functional, organism-based; details: dose 10-30 mg/kg
In short: (§5)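 Capsaicin was injected intraplantarly into mice pretreated with 10, 15 or 30 mg/kg, with 1% Tween 80 as vehicle. Licking/biting time was scored for 5 min after injection, with 8–10 mice per group, as mean ± SEM. Analysis was one-way ANOVA with Dunnett's test. ED50 was estimated from the dose–response.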

Mus musculus [23] = experiment: Analgesic activity in CCI-induced neuropathic pain mouse model assessed as increase in mechanical paw withdrawal threshold at 10 mg/kg,ip administration measured after 90 mins by von frey test; assay type: functional, organism-based; in short: as §1
Mus musculus [24] = experiment: Antiallodynic activity against oxaliplatin-induced peripheral neuropathy mouse model assessed as increase in pain threshold baseline at late phase at 15 mg/kg,ip followed by oxaliplatin treatment measured after 7 days by von frey test; assay type: functional; details: time 7 day; in short: as §3
Mus musculus [25] = experiment: Analgesic activity in CCI-induced neuropathic pain mouse model assessed as effect on spinal response at 10 mg/kg,ip administration measured after 190 mins by tail flick test; assay type: functional, organism-based; in short: as §1
Mus musculus [26] = experiment: Analgesic activity in CCI-induced neuropathic pain mouse model assessed as effect on thermal stimuli at 10 mg/kg,ip administration measured after 185 mins by cold plate test; assay type: functional, organism-based; in short: as §1
Mus musculus [27] = experiment: Analgesic activity in CCI-induced neuropathic pain mouse model assessed as effect on tactile allodynia at 5 mg/kg,ip administration measured after 30 to 180 mins by von frey test; assay type: functional, organism-based; details: time lower 30.0 min, time upper […]; in short: as §1
Mus musculus [28] = experiment: Analgesic activity in CCI-induced neuropathic pain mouse model assessed as increase in mechanical paw withdrawal threshold at 10 mg/kg,ip administration measured after 180 mins by von frey test; assay type: functional, organism-based; in short: as §1
Mus musculus [29] = experiment: Antinociceptive activity in Capsaicin-induced nociceptive mouse model assessed as reduction in biting behavior at 10 to 30 mg/kg,ip administration followed by capsaicin treatment; assay type: functional, organism-based; details: dose 10-30 mg/kg; in short: as §5
Mus musculus [30] = experiment: Analgesic activity in CCI-induced neuropathic pain mouse model assessed as effect on spinal response at 10 mg/kg,ip administration measured after 40 mins by tail flick test; assay type: functional, organism-based; in short: as §1
Mus musculus [31] = experiment: Analgesic activity in CCI-induced neuropathic pain mouse model assessed as increase in contralateral paw withdrawal threshold at 10 mg/kg,ip administration measured after 90 mins by von frey test; assay type: functional, organism-based; in short: as §1
Mus musculus [32] = experiment: Analgesic activity in CCI-induced neuropathic pain mouse model assessed as effect on withdrawal threshold at 15 mg/kg,ip administration measured after 90 mins by von frey test; assay type: functional, organism-based; in short: as §1
Mus musculus [33] = experiment: Analgesic activity in CCI-induced neuropathic pain mouse model assessed as effect on withdrawal threshold at 15 mg/kg,ip administration measured after 30 mins by von frey test; assay type: functional, organism-based; in short: as §1
Mus musculus [34] = experiment: Analgesic activity in CCI-induced neuropathic pain mouse model assessed as effect on withdrawal threshold at 15 mg/kg,ip administration measured after 180 mins by von frey test; assay type: functional, organism-based; in short: as §1
Mus musculus [35] = experiment: Antiallodynic activity against oxaliplatin-induced peripheral neuropathy mouse model assessed as increase in pain threshold baseline at early phase at 10 mg/kg,ip followed by oxaliplatin treatment measured after 3 hrs by von frey test; assay type: functional; in short: as §3
Mus musculus [36] = experiment: Antinociceptive activity in loperamide-induced mouse assessed as increase in struggle response latency struggle response latency at 25 ug,ip administration in presence of naloxone-methiodide; assay type: functional, organism-based; details: dose 25.0 µg
Mus musculus [37] = experiment: Antiallodynic activity against oxaliplatin-induced peripheral neuropathy mouse model assessed as increase in pain threshold baseline at early phase at 5 mg/kg,ip followed by oxaliplatin treatment measured after 3 hrs by von frey test; assay type: functional; in short: as §3
Mus musculus [38] = experiment: Analgesic activity in CCI-induced neuropathic pain mouse model assessed as effect on tactile allodynia at 10 mg/kg,ip administration measured after 30 to 180 mins by von frey test; assay type: functional, organism-based; details: time lower 30.0 min, time upper […]; in short: as §1
[39] = target: Sigma non-opioid intracellular receptor 1 (Cavia porcellus, UniProt Q60492); experiment: Displacement of [3H](+)-pentazocine from sigma 1 receptor in guinea pig brain membrane assessed as inhibition constant by liquid scintillation counter analysis; assay type: cell membranes
Sequence of Sigma non-opioid intracellular receptor 1 (Q60492 whole entry): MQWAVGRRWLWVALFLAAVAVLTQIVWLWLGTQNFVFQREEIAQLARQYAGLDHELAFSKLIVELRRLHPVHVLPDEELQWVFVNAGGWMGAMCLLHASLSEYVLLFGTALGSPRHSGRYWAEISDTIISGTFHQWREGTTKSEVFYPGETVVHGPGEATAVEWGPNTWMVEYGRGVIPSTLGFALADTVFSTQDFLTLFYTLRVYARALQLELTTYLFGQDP

Ki (Histamine H3 receptor [1]): 0.0275 µM
SMILES: c1ccc(Cc2ccc(OCCCN3CCCCC3)cc2)cc1

IC50 (Histamine H3 receptor [18]): 0.215 µM
SMILES: N#Cc1ccc(-c2ccc(OCCCN3CCC(c4ccncc4)CC3)cc2)cc1
Activity (Mus musculus [2]): Dose-Dependent Effect | Activity (Mus musculus [3]): Active | Activity [4]: Toxic | Activity (Mus musculus [5]): inactive | Activity (Mus musculus [6]): Active | Activity (Mus musculus [7]): 77.7% | Activity [8]: Toxic | Activity (Mus musculus [9]): 66.6% | Activity (Mus musculus [10]): Active | Activity (Mus musculus [11]): Active | Activity (Mus musculus [12]): Active | Activity (Mus musculus [13]): 67.6% | Activity [14]: Toxic | Activity (Mus musculus [15]): Active | ED50 [16]: 21.97 mg/kg | Activity [17]: Toxic | Activity (Mus musculus [19]): inactive | Activity (Mus musculus [20]): Active | Activity (Mus musculus [21]): inactive | Activity (Mus musculus [22]): Active | Activity (Mus musculus [23]): Active | Activity (Mus musculus [24]): 69.3% | Activity (Mus musculus [25]): Active | Activity (Mus musculus [26]): Active | Activity (Mus musculus [27]): inactive | Activity (Mus musculus [28]): Active | Activity (Mus musculus [29]): Active | Activity (Mus musculus [30]): Active | Activity (Mus musculus [31]): Active | Activity (Mus musculus [32]): Active | Activity (Mus musculus [33]): inactive | Activity (Mus musculus [34]): inactive | Activity (Mus musculus [35]): 50.4% | Activity (Mus musculus [36]): inactive | Activity (Mus musculus [37]): 63.5% | Activity (Mus musculus [38]): inactive

Ki [39]: 1.17 µM
SMILES: c1cc(OCCCN2CCCCC2)ccc1CN1CCCCC1 [JNJ-5207852]

Ki (Histamine H3 receptor [1]): 0.0062 µM
SMILES: N#Cc1ccc(-c2ccc(OCCCN3CCCCC3)cc2)cc1
